Assay outcomes as filed in PubChem BioAssay.
VIM-2 inhibitor – VIM-2 metallo-beta-lactamase inhibitors, primary screen, biochemical, epi-absorbance readout, Pseudomonas aeruginosa enzyme; purified VIM-2, nitrocefin hydrolysis, epi-absorbance fluorescence; inhibition, % at 5.6 µM; 290,000 tested, 0.89% active; AID 1527, 2009;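 active = inhibition above the mean of all tested compounds plus 3 SD, cutoff set per screening run, cut at about 7.5% in these data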;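 note: red hydrolysis product quenches plate fluorescence so inhibitors raise well fluorescence; 0% = enzyme with DMSO and 100% = DMSO without enzyme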
UBC9 SUMO inh – inhibitors of in vitro SUMOylation cascade, primary screen, biochemical, HTRF, uHTS. 290,000 tested, 0.36% active. SUMO-conjugating enzyme UBC9 (Homo sapiens), P63279. HTRF SUMOylation assay, SAE1/SAE2 + UBC9. inhibition, % at 35 µM; in the data active = inhibition above about 50%, passing the limit was not always enough
Target sequence (P63279 whole entry, looked up): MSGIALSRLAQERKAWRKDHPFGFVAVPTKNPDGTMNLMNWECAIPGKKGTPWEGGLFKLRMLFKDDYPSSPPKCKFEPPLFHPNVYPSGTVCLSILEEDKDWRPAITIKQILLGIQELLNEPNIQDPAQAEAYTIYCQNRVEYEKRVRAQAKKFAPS
IMP-1 inh-1 – IMP-1 metallo-beta-lactamase inhibitors, primary screen, biochemical, epi-absorbance readout, Pseudomonas aeruginosa enzyme; 290,000 tested, 0.45% active; metallo-beta-lactamase IMP-1 (Pseudomonas aeruginosa); inhibition, % at 5.6 µM; purified IMP-1, nitrocefin hydrolysis, epi-absorbance fluorescence;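 active = inhibition above the mean plus 3 SD of all compounds in the same screening run, cut at about 4.5% in these data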;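 note: 0% = IMP-1 with DMSO and 100% = DMSO wells lacking enzyme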
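System: Purified recombinant IMP-1 metallo-beta-lactamase enzyme | Measured by: Fluorescence quenching readout, ex 480/em 530 nm | Replication: Singlicate | Incubation: 15 min preincubation plus 25 min reaction at 25 °C | Evaluation: Percent inhibition from optical density relative to buffer-blank wells | Benchmarks: DMSO with and without IMP-1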
NS3 helicase inh – inhibitors of HCV NS3 helicase, primary screen, biochemical, Cy5 molecular beacon fluorescence. NS3 helicase DNA unwinding. inhibition, % at 10.9 µM. 290,000 tested, 0.56% active;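 active = inhibition above the mean of all tested compounds plus 3 SD, set per campaign, cut at about 35% in these data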;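 note: 0% = DMSO wells and 100% = thioflavine S control wells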
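Assay system: hepatitis C virus NS3 helicase domain fragment enzyme. Also added: annealed dual-labelled DNA beacon duplex, ATP-started. Timing: 1 h reaction at 25 °C, ATP-initiated. Technique: Cy5 fluorescence at 0 and 60 min, beacon hairpin quenching. Evaluation: % inhibition of unwinding. Replication: one well per compound.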
FID counter – compounds displacing fluorescent DNA intercalator, primary screen, artefact control for HCV NS3 helicase inhibitor project, biochemical, FID fluorescence; 290,000 tested, 0.17% active; inhibition, % at 7.9 µM; DNA fluorescent intercalator displacement; in the data active = inhibition above about 37%;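 note: 0% = vehicle and 100% = reference compound; higher means more ethidium bromide displaced from hairpin DNA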
IMP-1 inh-2 – IMP-1 metallo-beta-lactamase inhibitors, confirmation, selectivity assay for selective VIM-2 inhibitor project, biochemical, epi-absorbance readout, triplicate; purified IMP-1, nitrocefin hydrolysis, epi-absorbance fluorescence; AID 1856, 2009; inhibition, % at 5.6 µM; shares compounds with VIM-2 inhibitor; 1,300 tested, under 10 active; call rule not given here;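 note: 0% = enzyme with vehicle and 100% = vehicle without enzyme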
VIM-2 FRET inh – VIM-2 inhibitors in FRET format, confirmation, artefact control for selective VIM-2 inhibitor project, biochemical, epi-absorbance artifact exclusion; inhibition, % at 5.6 µM; 1,300 tested, 23% active; purified VIM-2, CCF2 FRET substrate hydrolysis; shares compounds with VIM-2 inhibitor;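 active = inhibition above the mean of all tested compounds plus 3 SD, cut at about 19% in these data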;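 note: 0% = VIM-2 plus DMSO and 100% = no enzyme wells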
TEM-1 counter – TEM-1 serine beta-lactamase inhibitors, counter-screen for VIM-2 inhibitor project, biochemical, epi-absorbance, HTS. shares compounds with VIM-2 inhibitor. Purified TEM-1, nitrocefin hydrolysis, epi-absorbance fluorescence. inhibition, % at 5.6 µM. 1,300 tested, 3% active. AID 1866, 2009;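 active = inhibition above that campaign's mean inhibition plus 3 SD, cut at about 0.46% in these data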;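 note: 0% = TEM-1 with DMSO and 100% = TEM-1 with 100 µM potassium clavulanate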
Target sequence (P62593 whole entry, looked up): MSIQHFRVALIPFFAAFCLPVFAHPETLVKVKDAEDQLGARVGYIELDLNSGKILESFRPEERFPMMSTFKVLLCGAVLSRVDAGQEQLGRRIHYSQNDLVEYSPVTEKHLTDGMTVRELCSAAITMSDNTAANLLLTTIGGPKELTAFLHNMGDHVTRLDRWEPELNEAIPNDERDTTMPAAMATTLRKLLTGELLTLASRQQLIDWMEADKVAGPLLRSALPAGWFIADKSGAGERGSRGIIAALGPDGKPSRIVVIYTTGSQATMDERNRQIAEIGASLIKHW
VIM-2 inh conf – VIM-2 metallo-beta-lactamase inhibitors, confirmation, biochemical, epi-absorbance, hits shared with IMP-1 screen | shares compounds with VIM-2 inhibitor | purified VIM-2, nitrocefin hydrolysis | inhibition, % at 5.6 µM | 1,300 tested, 96% active | AID 2187, 2009;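 active = inhibition of the VIM-2 beta-lactamase enzyme above about 11% from the earlier first-round screen, limit read from the data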;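 note: 0% = VIM-2 with DMSO and 100% = buffer wells without enzyme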
An asterisk follows results filed as active; x = no result given. Sampled rows, rich in hits. Any-hit rate of the full collection: about 2.1%.

SMILES | VIM-2 inhibitor | UBC9 SUMO inh | IMP-1 inh-1 | NS3 helicase inh | FID counter | IMP-1 inh-2 | VIM-2 FRET inh | TEM-1 counter | VIM-2 inh conf
CCn1c(-c2nn(-c3ccc(C)cc3)ccc2=O)n[nH]c1=S | 14* | 19 | -3 | 0 | -14 | -3 | 33* | -7 | 22*
NNC(=O)c1ccc(COCC(F)(F)F)cc1 | -1 | 19 | -3 | 12 | -22 | x | x | x | x
O=C(NC(Cc1ccccc1)C(=O)O)/C(=C\c1ccc(Br)cc1)NC(=O)c1ccc(Br)o1 (stereo not given) | -1 | 17 | 0 | 11 | -21 | x | x | x | x
Oc1ccc(Nc2ncnc3c2oc2ccccc23)cc1 | 3 | -2 | -2 | -1 | -3 | x | x | x | x
CCn1c(=O)n(CC)c2cc(N3CCCC3)c(NC(=O)c3cccc(Cl)c3)cc21 | 4 | 14 | -3 | -1 | -2 | x | x | x | x
CNC(=O)c1cc2c(=O)n3cccc(C)c3nc2n(C(C)C)c1=N | 12* | 31 | 1 | 5 | 1 | -3 | -92 | -6 | 26*
Cn1c(=O)c2c(ncn2Cc2ccccc2)n(C)c1=O | 0 | -38 | 4 | -2 | -4 | x | x | x | x
Cc1cccc(Nc2nnc(-c3ccc(N4CCOCC4)c([N+](=O)[O-])c3)c3ccccc23)c1 | 0 | 11 | -3 | 10 | 0 | x | x | x | x
CN1CCN(c2ccc(NC(=O)c3ccc(-c4ccc(Br)cc4)o3)cc2)CC1 | 24* | 6 | -1 | -60 | 43* | -2 | -3 | -8 | 34*
COC(=O)c1c(NC(=O)C(=O)NCCCN2CCOCC2)sc2c1CCCC2 | 13* | 12 | -4 | -52 | 13 | -2 | 0 | -1 | 19*
CC(=O)N1CCN(c2ccc(Nc3ncnc4c3oc3ccccc34)cc2)CC1 | 69* | 44 | 2 | 11 | -23 | -3 | 0 | -3 | 82*
COCc1cc(C)nc(SCC[N+](C)(C)CC(=O)c2ccccc2)c1C#N | -3 | -3 | -1 | 7 | 10 | x | x | x | x
COc1cc([N+](=O)[O-])ccc1-c1ccc(/C=N\n2cnnc2)o1 | 45* | 50 | 0 | -2 | -6 | -2 | -2 | -2 | 45*
CC(=O)c1c(C)n(-c2ccc(Cl)cc2)c2ccc(O)cc12 | 14* | 10 | -1 | 7 | -9 | -2 | 24* | -4 | 16*
Cc1cc(/C=C2/C(=N)N3C(c4ccccc4)=CSC3=NC2=O)c(C)n1-c1ccccc1 | -2 | 18 | -3 | 15 | -2 | x | x | x | x
O=C(C[n+]1ccccc1)Nc1ccc(Cl)c([N+](=O)[O-])c1 | 4 | 5 | -3 | -1 | 11 | x | x | x | x
CC(NC(=O)C1C2C=CC(C2)C1C(=O)O)c1ccccc1 (stereo not given) | -1 | -8 | 2 | -6 | -2 | x | x | x | x
O=C(O)C(c1ccccc1)N1C(=O)/C(=C\c2ccc(O)c(O)c2)SC1=S (stereo not given) | 31* | 15 | -4 | -10 | -9 | -6 | 50* | -8 | 31*
Cc1cccc(N2CCN(S(=O)(=O)c3cccc4nonc34)CC2)c1C | -2 | -10 | 0 | -3 | 4 | x | x | x | x
COc1ccc(Cl)c2c1[nH]c1nc(SCc3ccccn3)nnc12 | 13* | -8 | 1 | -6 | 4 | -3 | 2 | -8 | 21*
